Laboratory results reported in article PMC5796531 (Chemistry (Weinheim an der Bergstrasse, Germany), 2014).
Where two headings read alike, the source gives them in different places.

Assays:
Format in all cases: cell-based, human
[1] = test system: HEK293 non-cancerous cells; assay: MTT cell growth inhibition assay, HEK293; details: read-out: IC50 values, HEK293
Method in brief: (§1)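 MTT assay: cells seeded at 1 × 10^5/well and allowed to adhere 24 h (37°C, 5% CO2). Compound was diluted from DMSO:water (1:3) stock into incomplete medium; finals 300–0.07 μM for 24 h. After a PBS rinse, cells got MTT (5 mg/ml) for 3 h; formazan dissolved in DMSO; A540 read. % viability = OD sample/OD control ×100. IC50 from dose-response curve fitting. Three independent duplicate sets; untreated and cisplatin controls.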

[2] = test system: T98G cells; assay: Cellular uptake by fluorescence detection; details: 1–4 μM
Method in brief: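 T98G cells in 96-well plates were allowed to adhere for 12 h, then exposed to 1–4 μM at 37°C in complete medium. After a PBS wash and medium replacement, cell-associated fluorescence was read on a plate reader (ex 330, em 485 nm). Free ligand served as the positive control. Microscopy: cells on glass slides, 2 μM overnight, ex 340–380 / barrier 435–485 filters.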

[3] = test system: KB head and neck cancer cells; assay: MTT cell growth inhibition assay, KB; details: read-out: IC50 values, KB
Method in brief: as §1

[4] = test system: T98G brain cancer cells; assay: MTT cell growth inhibition assay, T98G; details: read-out: IC50 values, T98G
Method in brief: as §1

[5] = test system: SNU80 thyroid cancer cells; assay: MTT cell growth inhibition assay, SNU80; details: read-out: IC50 values, SNU80
Method in brief: as §1

| IC50 ([3]; Homo sapiens, 24 h) | IC50 ([4]; Homo sapiens, T98G, 24 h) | IC50 ([5]; Homo sapiens, 24 h) | Compound | IC50 ([1]; Homo sapiens, HEK293, 24 h) | cellular uptake: fluorescence detected in cells [2] | IC50 ([1]; HEK293 non-cancerous cells, MTT, 24 h treatment) | IC50 ([3]; KB head and neck cancer cells, MTT, 24 h treatment) | IC50 ([4]; T98G brain cancer cells, MTT, 24 h treatment) | IC50 ([5]; SNU80 thyroid cancer cells, MTT, 24 h treatment) |
| --- | --- | --- | --- | --- | --- | --- | --- | --- | --- |
| 125 µM | 144 µM | 107 µM | O=C(Nc1ccc(C#Cc2ccncc2)cc1)c1cccc(C(=O)Nc2ccc(C#Cc3ccncc3)cc2)n1 [Complex 1, N,N′-bis(4-(pyridin-4-ylethynyl)phenyl)pyridine-2,6-dicarboxamide] | 157 µM | very weak fluorescence |  |  |  |  |
|  |  |  | N.N.[Cl][Pt][Cl] [cisplatin, reference compound] |  |  | 17.3 µM | 72.6 µM | 69.6 µM | 49.3 µM |
